Experimental data published in the RNAGym collection of RNA variant scans (doi:10.1126/science.aae0568).
Variants at the floor of the assay were thinned out.

B1: tRNA (parent)
chain: GUUCCGUUGGCGUAAUGGUAACGCGUCUCCCUCCUAAGGAGAAGACUGCGGGUUCGAGUCCCGUACGGAACG

Variants of: B1
Experiment: yeast fitness relative to wild type (ratio to wild type); higher = fitter; tRNA-Arg(CCU), competitive growth, 37 C, YPD
Summary of the method: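 The tRNA-Arg(CCU) gene variants were made by chemical synthesis with a 3% per-site mutation rate at 69 sites and inserted at the native genomic locus of Saccharomyces cerevisiae. After pooling, the strains were competed in YPD at 37°C for 24 hours in six parallel replicates. Gene amplicons from the start population and each end population were read by 100-nucleotide paired-end sequencing, and Darwinian fitness relative to wild type was taken from genotype frequency changes. Genotypes needed ≥ 100 starting reads, and estimates < 0.5 were set to 0.5.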

Point of comparison: A20G A37G G44A, yeast fitness 0.658. Against it:
- A20C C62G — lower, 0.618
- A20C C62A — higher, 0.831
- A20C C62U — higher, 0.923
- A20C C29A G51C — lower, ≤ 0.5
- A20C G52C U54A — lower, ≤ 0.5
- A20G A21C G39C G48C C62G — lower, ≤ 0.5
- A20G A42G U59C — lower, 0.634
- A20G A37U C60A — lower, 0.626
- A20G A65C — higher, 1.06
- A20G A65U — higher, 0.901
- A20C G50A C62U — higher, 1.13
- A20C C61A — higher, 0.779
- A20C C61G — higher, 0.747
- A20G C24G C60G C62U — lower, 0.562
- A20C U28C A36C — lower, ≤ 0.5
- A20C C29G A57U A70C — lower, ≤ 0.5
- A20G C31U A65U — higher, 0.695
- A20C C66A — higher, 0.697
- A20C C66G — higher, 0.766
- A20C C66U — higher, 0.931
- A20C C31G G58C — higher, 0.92
- A20G A40C A42U A43C G48A C61A A69U — lower, ≤ 0.5
- A20G A40U G58C — higher, 0.77
- A20G A45U G67C — lower, 0.613
- A20G A43C C61U A70C — lower, ≤ 0.5
- A20G C27A C46A — higher, 0.737
- A20G A36G A65G — higher, 0.846
- A20C G44C — higher, 0.688
- A20G A37U C46A — lower, ≤ 0.5
- A20G A36G A45U — higher, 0.683
- A20C G23C C27A U64A — lower, ≤ 0.5
- A20G C33A A57G — lower, 0.52
- A20C C29U C31G U32A C33A U53C — lower, ≤ 0.5
- A20G C31G C46G G50A — lower, ≤ 0.5
- A20G C24U C33U A43C — lower, ≤ 0.5
- A20C G25C C31U A43G G51A G67A — lower, 0.583
- A20C C30A C33U C34U C49A — higher, 0.733
- A20G C29G A40G C49G — lower, ≤ 0.5
- A20G C27A G48A — higher, 0.762
- A20C C31A C60U — lower, ≤ 0.5
- A20C C46A G68A — higher, 0.875
- A20G A40U A45C A65U — lower, ≤ 0.5
- A20G C22G C27G C30U C31G G51C G67A A69U — lower, ≤ 0.5
- A20G C24A C29G A37U G39A — lower, ≤ 0.5
- A20G A40G A42G C55U — lower, ≤ 0.5
- A20C C27G A57C — lower, ≤ 0.5
- A20G C27U A57C — lower, ≤ 0.5
- A20G A21U C31U A45C C49U A65C — lower, ≤ 0.5
- A20C G23A A43G C55G C60A — lower, ≤ 0.5
- A20G A57G C61U C62U A69G — lower, ≤ 0.5
- A20C G23C C27A — lower, 0.574
- A20G C33A A43U G44A A69C — lower, ≤ 0.5
- A20G C24G G44C — higher, 0.784
- A20C U28C — higher, 0.929
- A20G A37C A40G — lower, ≤ 0.5
- A20C C29U C34A C46A G50A A57U C66U — lower, ≤ 0.5
- A20G C22U C31G C66U — lower, ≤ 0.5
- A20G A21G G38C G50C — lower, ≤ 0.5
- A20C C34U U47G C60U C62G — lower, ≤ 0.5
- A20G A43U C62U — higher, 0.86
- A20C G23A — higher, 0.788
- A20G A40U G51C — lower, ≤ 0.5
- A20G C27A U35C A36G A42U — lower, ≤ 0.5
- A20C U26C — higher, 0.883
- A20G C29A G68A — lower, 0.613
- A20C C34G A43C G56A C61U — higher, 0.705
- A20G A36U A42G G58A — lower, ≤ 0.5
- A20C C49A — lower, 0.575
- A20C C27U A36G A65G G67A — lower, 0.542
- A20C C60U — higher, 0.742
- A20C C60G — lower, 0.591
- A20G A42C C66U — lower, 0.625
- A20G A37G — higher, 0.718
- A20G C30G G56C C62U — lower, ≤ 0.5
- A20G C33A G44A — lower, 0.535
- A20C G25A G44A — higher, 0.85
- A20C G67C A70U — higher, 0.761
- A20C C55A — higher, 0.699
- A20C G23U C60A — higher, 0.676
- A20C G50A — higher, 0.861
- A20G C29A — higher, 0.705
- A20G C29U — higher, 0.88
- A20C U28G U47C C66U — lower, ≤ 0.5
- A20G C22G G56A G67A — lower, ≤ 0.5
- A20G C24U C33U — lower, ≤ 0.5
- A20C G38A C55A C66U — lower, ≤ 0.5
- A20C U26G A36C G38U A65U — lower, ≤ 0.5
- A20C C27U C34G — lower, 0.581
- A20G A43U C46U A57U — lower, ≤ 0.5
- A20C G25A U28C G44A — lower, 0.553
- A20C C31A G39C C49U — lower, ≤ 0.5
- A20C C31G C61G A65G — lower, ≤ 0.5
- A20C C46A C61U C66U — lower, ≤ 0.5
- A20G C27A C46G U53A C60G G67C — lower, ≤ 0.5
- A20C G39A U54A — lower, 0.599
- A20G C27G A43U G68C — lower, 0.582
- A20C C30G C55A G67A — lower, ≤ 0.5
- A20G C24U A65C — lower, 0.653
- A20C C31U A42U — lower, 0.643
- A20G A36C G56C C61U — lower, ≤ 0.5
- A20C C34U G52A C62U — lower, ≤ 0.5
- A20C C31U U53A — lower, ≤ 0.5
- A20C G25A A57G — higher, 0.694
- A20G C24A C27A — lower, 0.52
- A20C U54A — higher, 0.698
- A20C C49U A70G — higher, 0.748
- A20C C27U U59G — lower, 0.582
- A20G A45C — higher, 0.866
- A20G A45U — higher, 1.04
- A20G A45G — higher, 0.992
- A20G C29A A70U — lower, 0.557
- A20G A21U — higher, 0.782
- A20C C30G C60A — lower, ≤ 0.5
- A20G C22G U47C — lower, 0.647
- A20G C31G U64C — higher, 0.694
- A20C U28C A65G — higher, 0.661
- A20C C62U A65G — lower, 0.593
- A20C G23A G50A C55G C60A — lower, ≤ 0.5
- A20G C29U U47G C49U — lower, ≤ 0.5
- A20G A40C C60G — lower, ≤ 0.5
- A20C C30G U35C C60A — lower, ≤ 0.5
- A20G A21C C30A G41C — lower, 0.581
- A20G C33U C49G G50C — lower, ≤ 0.5
- A20C G48C G67A — lower, 0.638
- A20C G23A A70U — lower, 0.551
- A20C C34G A43C C62U G68C — lower, ≤ 0.5
- A20G A21C C30A G41C C66U — lower, 0.526
- A20C C29G U35C — lower, ≤ 0.5
- A20G A65U A69C — lower, ≤ 0.5
- A20G A65U A69U — higher, 0.857
- A20C C33U A43C G48C — lower, 0.525
- A20C C55G A65G — lower, 0.53
- A20C C29G C31U A57U — lower, ≤ 0.5
- A20C C31U A40G G52C C62A A65G — lower, ≤ 0.5
- A20C G56A A70G — lower, 0.611
- A20C G56A A70U — higher, 0.91
- A20G C33U G39A A69C — lower, ≤ 0.5
- A20G C31G C55G A70G — lower, ≤ 0.5
- A20C U32C — higher, 0.985
- A20C U32A — higher, 0.719
- A20G C24U U26A C61G A65C — lower, 0.567
- A20C C29U C34A C46A G50A A57U G58A C66U — lower, ≤ 0.5
- A20C G38C G63A A70C — lower, ≤ 0.5
- A20C U28A C31G C55A G68C — lower, ≤ 0.5
- A20G C27U G58C — higher, 0.78
- A20C C31A A70U — lower, ≤ 0.5
- A20G A45U G48A C55A — lower, ≤ 0.5
- A20G A21C G39C C62G — lower, ≤ 0.5
- A20C C29U A37G A69U — lower, 0.526
- A20C U47G C60G — lower, ≤ 0.5
- A20G A36U C61U — lower, 0.571
- A20G A36C A45C G52A G67U — lower, ≤ 0.5
- A20G C29G A37G G67C — lower, ≤ 0.5
- A20G A21U A36G A40C C55U — lower, ≤ 0.5
- A20G A37U G48C — lower, 0.603
- A20G C22U — higher, 0.751
- A20C C29G — lower, 0.609
- A20G C33U A40G C62G A70U — lower, ≤ 0.5
- A20C C34G A42G — higher, 0.922
- A20G C27G G52A — lower, 0.551
- A20C C27G C49A — lower, ≤ 0.5
- A20C G41C A42C G56A U64C A70U — lower, ≤ 0.5
- A20C G67A — higher, 0.873
- A20C G67C — lower, 0.654
- A20C U28G C46A — lower, 0.531
- A20C G50A G68A — lower, ≤ 0.5
